Measured values reported in publication PMC5497724 (Cancer Science, 2017).

Key:
[1] = rats, given orally; cited from earlier work
[2] = SCID mice, 4.4 mg/kg i.v.; 40% ethanol, 5% PEG 400, 55% normal saline; cited from earlier work
[3] = test system: HT1080 cells; assay: Western blot analysis of PI3K pathway and histone acetylation; format: cell-based, human; conditions: 3 h
Procedure, shortened: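 HT1080 cells in RPMI-1640 with 10% FBS were handled as in the proliferation assay: 8 × 10³ cells seeded, 24 h at 37°C. Cells were treated 3 h with test compound (in DMSO) at various concentrations. Reference treatments were 2.5 μM SAHA, 1 μM GDC-0941 or both. Western blots probed phospho-AKT (Ser473, Thr308), AKT, phospho-S6, S6, acetyl-histone H3 and β-actin.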

## C/C=C1\NC(=O)[C@H]2CSSCC/C=C/[C@H](CC(=O)N[C@H](C(C)C)C(=O)N2)OC(=O)[C@H](C(C)C)NC1=O [FK228, Romidepsin]
[1]
  drug levels after oral dosing vs i.v.: lower and more erratic drug levels than i.v. treatment
[2]
  AUC: 1123 ng·h/mL

## O=C(CCCCCCC(=O)Nc1ccccc1)NO [SAHA, Suberoylanilidehydroxamic acid]
[3]
  acetylation of histone H3 (Western blot): promoted acetylation of histone H3

## CS(=O)(=O)N1CCN(Cc2cc3nc(-c4cccc5[nH]ncc45)nc(N4CCOCC4)c3s2)CC1 [GDC0941]
[3]
  phosphorylation of AKT and S6 (Western blot): inhibited the phosphorylation of AKT and S6 ribosomal protein
